Holding throughout (format): cell-based
Test [1] concerns the target Sodium-dependent noradrenaline transporter (Homo sapiens, UniProt P23975). In words: Inhibition of [3H]-5-norepinephrine reuptake in human NET expressed in HEK293 cells by liquid scintillation counting method. The gist of the method: (§1)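 HEK-293 cells grown in FBS-supplemented medium, transfected with human transporter (hDAT or hNET). Uptake of radiolabeled substrate ([3H]-DA for DAT, [3H]-NE for NET) at 20 nM was measured, with inhibition assessed as reduced uptake. Method adapted with slight modification from a literature procedure.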

Test [2] concerns the target Sodium-dependent dopamine transporter (Homo sapiens, UniProt Q01959). The experiment in a line: Inhibition of [3H]-5-dopamine reuptake in human DAT expressed in HEK293 cells by liquid scintillation counting method. An outline of the steps: as §1
Test [3] concerns the target Sodium-dependent serotonin transporter (Homo sapiens, UniProt P31645). The experiment in a line: Inhibition of [3H]-5-hydroxytryptamine reuptake in human SERT expressed in HEK293 cells by liquid scintillation counting method.

Some results are limits rather than exact numbers.

Sodium-dependent noradrenaline transporter, sequence (P23975 whole entry): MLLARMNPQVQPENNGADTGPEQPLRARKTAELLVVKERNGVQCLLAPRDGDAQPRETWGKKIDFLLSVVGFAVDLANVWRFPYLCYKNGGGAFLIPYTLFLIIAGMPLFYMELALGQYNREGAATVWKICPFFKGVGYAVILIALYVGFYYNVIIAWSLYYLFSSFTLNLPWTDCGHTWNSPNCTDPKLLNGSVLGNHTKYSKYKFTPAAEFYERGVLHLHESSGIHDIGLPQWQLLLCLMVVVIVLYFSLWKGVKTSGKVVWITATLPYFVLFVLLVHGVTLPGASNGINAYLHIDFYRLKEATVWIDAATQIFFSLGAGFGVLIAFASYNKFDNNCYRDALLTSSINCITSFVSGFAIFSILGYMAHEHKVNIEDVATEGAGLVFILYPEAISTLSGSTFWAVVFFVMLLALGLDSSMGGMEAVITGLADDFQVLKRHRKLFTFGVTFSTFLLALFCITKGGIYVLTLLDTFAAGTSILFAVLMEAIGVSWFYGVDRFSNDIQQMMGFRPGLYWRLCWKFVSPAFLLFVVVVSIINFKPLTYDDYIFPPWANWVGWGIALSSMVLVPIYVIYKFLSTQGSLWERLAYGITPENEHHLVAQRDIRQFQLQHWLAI
Sodium-dependent serotonin transporter, sequence (P31645 whole entry): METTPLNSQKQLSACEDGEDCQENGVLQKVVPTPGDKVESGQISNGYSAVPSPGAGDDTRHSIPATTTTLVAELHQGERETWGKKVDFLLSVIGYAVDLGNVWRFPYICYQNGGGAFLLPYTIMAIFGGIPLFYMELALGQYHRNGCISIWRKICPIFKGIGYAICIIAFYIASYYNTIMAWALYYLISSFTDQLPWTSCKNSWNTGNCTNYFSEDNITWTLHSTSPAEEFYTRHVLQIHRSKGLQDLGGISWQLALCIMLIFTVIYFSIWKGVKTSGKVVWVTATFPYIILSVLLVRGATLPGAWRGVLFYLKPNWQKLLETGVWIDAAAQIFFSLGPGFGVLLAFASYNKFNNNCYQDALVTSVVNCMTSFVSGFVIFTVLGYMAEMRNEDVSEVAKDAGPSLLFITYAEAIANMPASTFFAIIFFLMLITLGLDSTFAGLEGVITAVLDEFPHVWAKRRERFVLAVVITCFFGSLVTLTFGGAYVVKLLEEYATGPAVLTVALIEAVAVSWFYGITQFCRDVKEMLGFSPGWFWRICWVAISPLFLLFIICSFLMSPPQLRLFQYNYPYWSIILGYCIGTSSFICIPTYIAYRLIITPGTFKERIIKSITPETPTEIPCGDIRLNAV
Sodium-dependent dopamine transporter, sequence (Q01959 whole entry): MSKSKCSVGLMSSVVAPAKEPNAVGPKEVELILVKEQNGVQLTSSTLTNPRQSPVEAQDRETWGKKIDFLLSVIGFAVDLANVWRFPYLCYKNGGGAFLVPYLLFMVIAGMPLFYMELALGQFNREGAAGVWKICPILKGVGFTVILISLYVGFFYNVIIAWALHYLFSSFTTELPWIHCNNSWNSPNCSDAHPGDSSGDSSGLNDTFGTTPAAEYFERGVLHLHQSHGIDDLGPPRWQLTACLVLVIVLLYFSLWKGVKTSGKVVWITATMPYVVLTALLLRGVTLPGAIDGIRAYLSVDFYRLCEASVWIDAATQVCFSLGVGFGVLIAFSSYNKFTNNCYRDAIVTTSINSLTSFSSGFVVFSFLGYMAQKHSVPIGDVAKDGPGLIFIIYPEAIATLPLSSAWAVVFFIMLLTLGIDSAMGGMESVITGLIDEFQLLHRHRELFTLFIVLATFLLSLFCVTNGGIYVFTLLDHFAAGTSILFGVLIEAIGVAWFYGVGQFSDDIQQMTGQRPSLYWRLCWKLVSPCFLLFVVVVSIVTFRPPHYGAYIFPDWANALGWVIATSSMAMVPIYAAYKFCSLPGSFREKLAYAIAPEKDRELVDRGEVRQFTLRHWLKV

In general, IC50 refers to the concentration that gives 50% inhibition. As to `Clc1ccccc1N1CCN(CCCn2nnnc2C(c2ccccc2)c2ccccc2)CC1`, the values for the concentration for half-maximal inhibition (IC50) in test [1] and in test [2] were 670 nM and 1010 nM, respectively.
As to `Cc1ccc(N2CCN(CCCn3nnnc3C(c3ccccc3)c3ccccc3)CC2)cc1`, the half-maximal inhibitory concentration (IC50) came out at 870 nM in test [1] and 1420 nM in test [2].
Take `COc1ccccc1N1CCN(CCCn2nnnc2C(c2ccccc2)c2ccccc2)CC1`: the 50% inhibitory concentration (IC50) in test [3] is > 10000 nM; in test [1], 500 nM; in test [2], 1040 nM.
With `c1ccc(C(c2ccccc2)c2nnnn2CCCN2CCN(c3ccccc3)CC2)cc1`, the values for the IC50 in test [1] and in test [2] were 1450 nM and 1640 nM, respectively.
With `FC(F)(F)c1ccc(N2CCN(CCCn3nnnc3C(c3ccccc3)c3ccccc3)CC2)cc1`, the IC50 in test [1] and in test [2] was > 10000 nM each time.
Turning to `Clc1cccc(N2CCN(CCCn3nnnc3C(c3ccccc3)c3ccccc3)CC2)c1Cl`, the IC50 was > 10000 nM in test [3], 1100 nM in test [1] and 3040 nM in test [2].
As for `Clc1ccc(N2CCN(CCCn3nnnc3C(c3ccccc3)c3ccccc3)CC2)c(Cl)c1`, the results for the IC50 in test [1] and in test [2] were 2050 nM and 3590 nM, respectively.
As to `c1ccc(C(c2ccccc2)c2nnnn2CCCN2CCN(c3ccccn3)CC2)cc1`, the 50% inhibitory concentration (IC50) in test [3] is > 10000 nM; in test [1], 920 nM; in test [2], 1430 nM.
Turning to `Clc1cccc(N2CCN(CCCn3nnnc3C(c3ccccc3)c3ccccc3)CC2)c1`, the concentration for half-maximal inhibition (IC50) in test [1] was found to be 1620 nM; in test [2], 4740 nM.
As for `c1ccc(C(c2ccccc2)c2nnnn2CCN2CCN(c3ncccn3)CC2)cc1`, the IC50 in test [3], in test [1] and in test [2] was > 10000 nM throughout.
In the case of `Clc1cccc(N2CCN(CCCCn3nnnc3C(c3ccccc3)c3ccccc3)CC2)c1Cl`, the concentration for half-maximal inhibition (IC50) in test [3] was > 10000 nM; in test [1], 8870 nM; in test [2], > 10000 nM.
With `Clc1ccc(N2CCN(CCCCn3nnnc3C(c3ccccc3)c3ccccc3)CC2)cc1`, the IC50 in test [3], in test [1] and in test [2] was > 10000 nM throughout.
With `COc1ccccc1N1CCN(CCn2nnnc2C(c2ccccc2)c2ccccc2)CC1`, the IC50 in test [3], in test [1] and in test [2] was > 10000 nM throughout.
Turning to `Fc1ccccc1N1CCN(CCCn2nnnc2C(c2ccccc2)c2ccccc2)CC1`, the IC50 in test [1] worked out at 350 nM; in test [2], 1330 nM.
On to `c1ccc(C(c2ccccc2)c2nnnn2CCN2CCN(c3ccccn3)CC2)cc1`, for which the IC50 in test [3], in test [1] and in test [2] was > 10000 nM throughout.
`FC(F)(F)c1cccc(N2CCN(CCCn3nnnc3C(c3ccccc3)c3ccccc3)CC2)c1`: the IC50 in test [1] amounted to 2480 nM; in test [2], 5580 nM.
For `c1ccc(C(c2ccccc2)c2nnnn2CCCCN2CCN(c3ccccn3)CC2)cc1`, the results for the concentration for half-maximal inhibition (IC50) in test [3], in test [1] and in test [2] were > 10000 nM, 4700 nM and > 10000 nM, respectively.
Consider `COc1ccc(N2CCN(CCCn3nnnc3C(c3ccccc3)c3ccccc3)CC2)cc1`, for which the IC50 in test [1] was 1060 nM; in test [2] it was 3850 nM.
For the compound `Clc1ccc(N2CCN(CCn3nnnc3C(c3ccccc3)c3ccccc3)CC2)cc1`, the IC50 in test [3], in test [1] and in test [2] was > 10000 nM throughout.
In the case of `Fc1ccc(N2CCN(CCCn3nnnc3C(c3ccccc3)c3ccccc3)CC2)c(F)c1`, the figures for the IC50 in test [1] and in test [2] were 2160 nM and 2900 nM, respectively.
With `Clc1ccc(N2CCN(CCCn3nnnc3C(c3ccccc3)c3ccccc3)CC2)cc1Cl`, the IC50 is 4000 nM in test [1] and 4200 nM in test [2].
Regarding `c1ccc(C(c2ccccc2)c2nnnn2CCCCN2CCN(c3ncccn3)CC2)cc1`, the IC50 is > 10000 nM in test [3], 8540 nM in test [1] and > 10000 nM in test [2].
As for `Fc1ccc(C(F)(F)F)cc1N1CCN(CCCn2nnnc2C(c2ccccc2)c2ccccc2)CC1`, the IC50 in test [1] is 1090 nM; in test [2] it was 2250 nM.
With `Clc1ccc(N2CCN(CCCn3nnnc3C(c3ccccc3)c3ccccc3)CC2)cc1`, the concentration for half-maximal inhibition (IC50) in test [3] was > 10000 nM; in test [1], 460 nM; in test [2], 1200 nM.
Take `Fc1cccc(F)c1N1CCN(CCCn2nnnc2C(c2ccccc2)c2ccccc2)CC1`: the 50% inhibitory concentration (IC50) in test [1] was 510 nM; in test [2], 820 nM.
With `c1ccc(C(c2ccccc2)c2nnnn2CCCN2CCN(c3ncccn3)CC2)cc1`, the IC50 is > 10000 nM in test [3], 800 nM in test [1] and 1140 nM in test [2].
Turning to `Clc1cccc(N2CCN(CCn3nnnc3C(c3ccccc3)c3ccccc3)CC2)c1Cl`, the half-inhibitory concentration (IC50) in test [3], in test [1] and in test [2] was > 10000 nM in each case.
As for `Fc1cc(Cl)ccc1N1CCN(CCCn2nnnc2C(c2ccccc2)c2ccccc2)CC1`, the values for the concentration for half-maximal inhibition (IC50) in test [1] and in test [2] were 1100 nM and 2250 nM, respectively.
`Brc1ccc(N2CCN(CCCn3nnnc3C(c3ccccc3)c3ccccc3)CC2)cc1`: the concentration for half-maximal inhibition (IC50) in test [1] stood at 1200 nM; in test [2] it was 910 nM.
In the case of `Fc1cccc(N2CCN(CCCn3nnnc3C(c3ccccc3)c3ccccc3)CC2)c1`, the IC50 in test [1] was 1890 nM; in test [2], 1470 nM.
For the compound `COc1ccccc1N1CCN(CCCCn2nnnc2C(c2ccccc2)c2ccccc2)CC1`, the 50% inhibitory concentration (IC50) is > 10000 nM in test [3], 10000 nM in test [1] and > 10000 nM in test [2].
On to `Fc1ccc(N2CCN(CCCn3nnnc3C(c3ccccc3)c3ccccc3)CC2)cc1`, for which the values for the IC50 in test [1] and in test [2] were 80 nM and 2480 nM, respectively.
In the case of `Cc1cccc(C)c1N1CCN(CCCn2nnnc2C(c2ccccc2)c2ccccc2)CC1`, the values for the IC50 in test [1] and in test [2] were 1720 nM and 3720 nM, respectively.

Values taken from ChEMBL document CHEMBL4431391, “Exploration of substituted arylpiperazine-tetrazoles as promising dual norepinephrine and dopamine reuptake inhibitors” (Bioorg Med Chem, 2016).
